These entries were drawn from the full list.
Apaf-1 act – activates human Apaf-1 apoptosome | Apaf-1 apoptosome caspase-3 activation, DEVD-Rh110 fluorescence; active compounds read low | activity change, negative = activation, % at 20 µM | 330,000 tested, 0.31% active;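 active = activity change at or below -40% at 20 µM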
Target sequence (O14727 whole entry, looked up): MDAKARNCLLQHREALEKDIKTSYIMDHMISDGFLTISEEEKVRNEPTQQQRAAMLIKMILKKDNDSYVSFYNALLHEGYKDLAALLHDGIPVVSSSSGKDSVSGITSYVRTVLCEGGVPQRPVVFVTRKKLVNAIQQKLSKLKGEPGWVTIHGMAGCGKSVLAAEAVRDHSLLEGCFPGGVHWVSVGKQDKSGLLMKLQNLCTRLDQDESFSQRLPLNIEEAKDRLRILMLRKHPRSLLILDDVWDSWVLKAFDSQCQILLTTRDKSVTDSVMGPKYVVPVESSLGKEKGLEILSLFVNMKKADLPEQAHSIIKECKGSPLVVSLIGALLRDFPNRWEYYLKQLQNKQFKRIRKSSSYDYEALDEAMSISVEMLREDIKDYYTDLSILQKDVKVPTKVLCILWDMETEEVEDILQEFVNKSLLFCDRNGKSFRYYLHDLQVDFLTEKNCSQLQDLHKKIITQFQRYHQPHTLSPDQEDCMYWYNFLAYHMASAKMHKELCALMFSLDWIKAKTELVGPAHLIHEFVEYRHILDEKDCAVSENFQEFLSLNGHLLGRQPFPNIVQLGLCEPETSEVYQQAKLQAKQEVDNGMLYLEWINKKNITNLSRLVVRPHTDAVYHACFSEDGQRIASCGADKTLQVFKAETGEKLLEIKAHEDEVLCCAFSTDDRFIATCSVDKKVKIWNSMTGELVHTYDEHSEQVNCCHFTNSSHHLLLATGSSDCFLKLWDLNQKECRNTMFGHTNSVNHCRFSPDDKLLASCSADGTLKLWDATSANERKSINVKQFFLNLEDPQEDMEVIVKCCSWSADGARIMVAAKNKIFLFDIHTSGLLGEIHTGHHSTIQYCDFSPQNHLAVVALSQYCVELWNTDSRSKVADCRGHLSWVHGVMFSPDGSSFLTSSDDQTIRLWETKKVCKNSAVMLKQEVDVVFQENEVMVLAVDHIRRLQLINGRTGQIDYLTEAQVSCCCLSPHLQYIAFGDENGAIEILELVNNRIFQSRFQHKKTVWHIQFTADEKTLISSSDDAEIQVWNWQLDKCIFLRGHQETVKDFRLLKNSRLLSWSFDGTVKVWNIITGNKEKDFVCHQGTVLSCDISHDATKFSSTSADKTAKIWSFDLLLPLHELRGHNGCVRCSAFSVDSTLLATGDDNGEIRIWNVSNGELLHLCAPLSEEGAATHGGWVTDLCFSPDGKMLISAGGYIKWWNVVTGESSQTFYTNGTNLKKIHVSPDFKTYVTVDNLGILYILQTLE
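Assay system – biochemical Apaf-1 apoptosome reconstitution · Medium – 20 mM HEPES buffer, pH 7.5, containing CHAPS and BSA · Incubation – 30 min preincubation, 50 min reaction, room temperature · Measured by – Caspase-3-released Rh110 fluorescence, 540 nm emission, 480 nm excitation · Read-out – Caspase-3 cleavage activity downstream of Apaf-1 activation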
Rh110 interf act – counter-screen for Apaf-1 activators: fluorescence interference. 980 tested, under 10 active. shares compounds with Apaf-1 act. Rh110 fluorescence interference, quenched caspase reaction, Ex480/Em540. fluorescence interference (activity change), % at 20 µM, hits read low;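 active = mean activity change at or below -40% when tested at 20 µM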
Apaf-1 act conf – Apaf-1 (human) activation, single-dose confirmed; shares compounds with Apaf-1 act; reconstituted apoptosome caspase-3 activity, DEVD-Rh110 fluorescence; active compounds read low; activity change, negative = activation, % at 20 µM; 980 tested, 5% active; AID 504617;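 active = mean activity change at or below -40%, meaning activation of 40% or more, at 20 µM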
Apaf1 act interf – counter-screen for Apaf-1 activators: fluorescence interference, dose response; shares compounds with Apaf-1 act; fluorescence interference counterscreen, Apaf-1 activator assay; 55 tested, under 10 active; EC50, µM; AID 588592; call rule not given here
Numbers stand for hits; n = inactive; x = not tested or not shown.

SMILES | Apaf-1 act | Rh110 interf act | Apaf-1 act conf | others
COC(=O)CCC(=O)OC1(C)C(=O)C2=CN(C3CC3)C(c3ccc(OC)cc3)=CC2=C(Br)C1=O (stereo not drawn) | n | x | x
C#CCOCCOCCOCCNc1nc(N2CCN(C(=O)CCCCCCCCCCNC(=O)[C@@H](CCSC)n3cc(CCO)nn3)CC2)nc(N2CCN(C(=O)CCCCCCCCCCNC(=O)[C@H](CO)n3cc(CCCCCN)nn3)CC2)n1 | n | x | x
c1ccc2c(c1)CCN(C1=Nc3cccc4cccc1c34)C2 | n | x | x
CCN(C(=S)Nc1cccnc1)c1cccc2ccccc12 | n | x | x
C[C@@H](CN1CCC[C@H]1CN1C(N)=NC[C@@H]1Cc1ccccc1)N1C[C@@H](Cc2ccccc2)N(CCc2ccc(Cl)c(Cl)c2)C1=N | n | x | x
COc1ccc(C(CNC(=O)C2CC(=O)N(Cc3ccccc3)C2)N2CCCC2)cc1 (stereo not drawn) | n | x | x
CCc1ccc(S(=O)(=O)/N=C2\C=C(Nc3ccc(C(=O)O)cc3)C(=O)c3ccccc32)cc1 | n | x | x
CSc1ncccc1C(=O)NCCc1ccc(Cl)cc1 | -99 | n | n
NS(=O)(=O)c1ccc(N=Nc2c[nH]c(=O)c(O)c2)cc1 | n | x | x
N#Cc1sc2nc(-c3ccccc3)cc(-c3ccco3)c2c1N | n | x | x
Cc1ccc(/C=C2\SC(=S)N(CCC(=O)NNC(=O)c3ccc(O)cc3)C2=O)cc1 | -63 | n | n
O=C(Cn1ncn2c(cc3ccccc32)c1=O)NCCc1cccs1 | -392 | n | n
COc1cc2sc3ccc(-c4ccc(N(C)C)nc4)cc3c(=O)c2cc1OC | n | x | x
COc1ccc2cc3cc(C(=O)NCCCN4CCc5ccccc5C4)sc3nc2c1 | n | x | x
CCOC(=O)c1ccc(-n2[nH]c(-c3ccccc3)cc2=O)cc1 | n | x | x
COC(CNC(=O)c1ccc2c3c(onc13)-c1ccccc1C2=O)OC | n | x | x
O=C(NCCCn1ccnc1)C1c2ccccc2Oc2ccccc21 | -417 | n | n
CN(C)CCn1c2c(c(SCC(=O)Nc3ccc4c(c3)OCCO4)nc1=O)CCCC2 | -62 | n | n
CN(C)c1ccc(NC2=C(Cl)C(=O)c3ccccc3C2=O)cc1 | n | x | x
O=C(O)c1ccccc1-c1ccc(/C=c2\sc3nc4cc(Br)cnc4n3c2=O)o1 | n | x | x
CCCCC(CC)CN1C(=O)/C(=C/c2ccncc2)SC1=S (stereo not drawn) | n | x | x
COc1ccc(OC)c(C2=NOC(C(=O)Nc3ccc4c(c3)OCCO4)C2)c1 (stereo not drawn) | n | x | x
CCOC(=O)c1c(-c2ccc(-c3ccccc3)cc2)csc1NC(=O)CNCCN(C)C | n | x | x
CCC(C)c1ccccc1NC(=O)COC(=O)c1ccc2[nH]c3c(c2c1)CCCC3 (stereo not drawn) | -170 | n | n
CCCCNC1=CC(=O)C(=O)c2ccccc21 | n | x | x
SMILES | Apaf-1 act | Rh110 interf act | Apaf-1 act conf | others
O=C(CCSc1nc(-c2ccco2)cc(C(F)(F)F)n1)NCCN1CCOCC1 | -56 | n | n
CCN(CCCNC(=O)CCn1c(=O)[nH]c2ccccc2c1=O)c1ccccc1 | -505 | n | n
CCN(c1ccccc1)c1cc2ccccc2c(=O)[nH]1 | n | x | x
COc1ccc(CC(=O)NNS(=O)(=O)c2ccc([N+](=O)[O-])cc2)cc1OC | -479 | n | n
Cc1[nH][nH]c(=O)c1C(c1ccc(-c2ccc(Cl)c(Cl)c2)o1)c1c(C)[nH][nH]c1=O | n | x | x
COc1ccc(CCNC(=O)c2ccc3nc(-c4ccco4)c(-c4ccco4)nc3c2)cc1OC | n | x | x
c1csc(Cc2nn3c(-c4n[nH]c5c4CCC5)nnc3s2)c1 | n | x | x
COCCn1c(=S)[nH]c2cc(C(=O)N3CCN(c4cccc(Cl)c4)CC3)ccc2c1=O | -324 | n | n
CC1=NN(c2ccc(Br)cc2)C(=O)/C1=C/c1ccc(-c2ccccc2C(=O)O)o1 | n | x | x
Cc1ccn2c(NC3CCCCC3)c(-c3cccc(SC4CCCCC4)c3)nc2c1 | n | x | x
Cc1ccsc1C(=O)OCC(=O)Nc1c(C)n(C)n(-c2ccccc2)c1=O | -77 | n | n
Cc1cccc(C)c1OCC(=O)N(Cc1ccco1)C1CCS(=O)(=O)C1 (stereo not drawn) | -378 | n | n
CCC(=O)N(C1=C(NC)C(=O)c2ccccc2C1=O)C(C)C | n | x | x
Cc1cc(Br)ccc1OCCCCN1CCC(C)CC1 | -57 | n | n
CC(=O)N1CCc2c(sc(NC(=O)C3CC3)c2-c2nc3ccccc3s2)C1 | n | x | x
CCOc1ccc(C(=O)C(C)=O)c(OCC)c1 | -44 | n | n
Cc1ccc(-n2c(N)c(C(=O)Nc3c(C)n(C)n(-c4ccccc4)c3=O)c3nc4ccccc4nc32)cc1C | n | x | x
COc1ccc(CCN(C)C(=O)c2ccc(COc3ccccc3)o2)cc1OC | n | x | x
CC1=NN(c2ccc(C)c(C)c2)C(=O)C1C(c1cccc(O)c1)C1C(=O)N(c2ccc(C)c(C)c2)N=C1C (stereo not drawn) | n | x | x
CC1=CC(=C(C#N)c2nc3ccccc3s2)C=C(C)N1c1ccc(F)cc1 | n | x | x
CCN(CC)CCNC(=O)c1ccc(NC(=O)c2cn(-c3ccc(F)cc3)nc2-c2cccc(OC)c2)cc1 | n | x | x
Cc1ccc(Cl)cc1NC1=C/C(=N\S(=O)(=O)c2cccs2)c2ccccc2C1=O | n | x | x
C[N+]1(C)CCC(=C2c3ccccc3CC(=O)c3sccc32)CC1 | n | x | x
CCn1c(=O)c([N+](=O)[O-])c(NC2CCS(=O)(=O)C2)c2ccccc21 (stereo not drawn) | -162.4 | n | n
CCN(CC)CCOC(=O)c1ccc(NC(=O)CCCN2C(=O)S/C(=C/c3ccc(OC)cc3)C2=S)cc1 | n | x | x
SMILES | Apaf-1 act | Rh110 interf act | Apaf-1 act conf | others
Nc1ncc2[nH]cnc2n1 | n | x | x
CN(C)C=Nc1c(Br)cc(Br)c2nonc12 | n | x | x
CC(=O)c1c(O)cc(C)n(Cc2ccccc2)c1=O | -71 | n | n
CCCn1nnc(NC(=O)c2ccc(-c3cccc(Cl)c3)o2)n1 | -43.9 | n | n
COc1cc(OC)c2c(-c3ccccc3)cc(=O)oc2c1C(CCN1CCCC1)c1ccc2c(c1)OCO2 (stereo not drawn) | n | x | x
CC(C)(C)c1ccc(S(=O)(=O)/N=C2\C=C(NS(=O)(=O)c3ccccc3)C(=O)c3ccccc32)cc1 | n | x | x
Cc1[nH]c(=O)[nH]c(=O)c1CSCC(=O)OCC(=O)c1ccc(Br)cc1 | -139 | n | n
COc1ccc(C(=O)NCCCNC(=O)c2cc3ccccc3[nH]2)cc1OC | -162 | n | n
COc1cc2c(cc1OC)CN(Cc1cc(=O)n3c(-c4ccccc4)csc3n1)CC2 | n | x | x
Nc1c(S(=O)(=O)c2cccs2)c2nc3ccccc3nc2n1CCc1ccccc1 | n | x | x
O=C(NCc1nnc(SCC(=O)N2CCCCCC2)o1)c1ccccc1F | -251 | n | n
C=C(C)C(=O)Nc1cccc(C2=NOC3(C2)C[C@@H](C(N)=O)N(C(=O)/C=C/CC)C3)c1 (stereo partly drawn) | -205 | n | -114 | Apaf1 act interf=n
CC(=O)c1ccc(N2CCN(S(=O)(=O)c3ccc4c5c3CC(=O)N5CC(C)S4)CC2)cc1 (stereo not drawn) | n | x | x
COc1ccc(-c2cc(C(=O)N3CCN(C(c4ccccc4)c4ccccc4)CC3)no2)cc1OC | -159.3 | n | n
O=C(O)CC1S/C(=N/N=C/c2ccc(-c3ccccc3[N+](=O)[O-])o2)NC1=O (stereo not drawn) | n | x | x
COc1ccc(CN(C)C(=O)Cc2ccc(OC)c(S(=O)(=O)N3CCOCC3)c2)cc1OC | n | x | x
COc1ccccc1C1Nc2cccc3cccc(c23)N1 | n | x | x
COc1ccc(/C=N/n2c(C)nc3sc(C)c(C)c3c2=O)cc1OC | -145 | n | n
CCCCCCCCCCCCCCCC[n+]1ccc(C(N)=O)cc1 | n | x | x
CN1CCc2c(C#N)c(N3CCCCC3)nc(NCc3ccccc3)c2C1 | n | x | x

Bioassay records (PubChem BioAssay)
